Data published in ChEMBL document CHEMBL4020709, “4-Indolyl-N-hydroxyphenylacrylamides as potent HDAC class I and IIB inhibitors in vitro and in vivo” (Eur J Med Chem, 2017).
Calls of active or inactive are those of the source. The rule behind the calls is not given here.

Columns and labels:
[1] = test system: A549; experiment: cells; format: functional; details: Homo sapiens, A549, 48 h
[2] = test system: PC-3; experiment: cells; format: functional; details: Homo sapiens, PC-3, 48 h
[3] = Inhibition of HDAC in human HeLa cell nuclear extract using […] as substrate after 30 mins by fluorescence assay; format: cell-free
Outline: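 HeLa nuclear extract was incubated with fluorometric HDAC substrate in assay buffer at 37°C for 30 min. Lysine developer was then added for a further 30 min at 37°C. Fluorescence was read at ex 355/em 460 nm. Negative controls lacked extract, substrate, or both.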

[4] = test system: ASPC1; experiment: cells; format: functional; details: Homo sapiens, ASPC1, 48 h
[5] = test system: MDA-MB-231; experiment: cells; format: functional; details: Homo sapiens, MDA-MB-231, 48 h
[6] = molecular target: T1, Protein deacetylase HDAC6 (Homo sapiens, UniProt Q9UBN7); experiment: Inhibition of recombinant human full length HDAC6 using Fluor-de-Lys as substrate after 60 mins by spectrofluorimetric analysis
T1 sequence (Q9UBN7 whole entry): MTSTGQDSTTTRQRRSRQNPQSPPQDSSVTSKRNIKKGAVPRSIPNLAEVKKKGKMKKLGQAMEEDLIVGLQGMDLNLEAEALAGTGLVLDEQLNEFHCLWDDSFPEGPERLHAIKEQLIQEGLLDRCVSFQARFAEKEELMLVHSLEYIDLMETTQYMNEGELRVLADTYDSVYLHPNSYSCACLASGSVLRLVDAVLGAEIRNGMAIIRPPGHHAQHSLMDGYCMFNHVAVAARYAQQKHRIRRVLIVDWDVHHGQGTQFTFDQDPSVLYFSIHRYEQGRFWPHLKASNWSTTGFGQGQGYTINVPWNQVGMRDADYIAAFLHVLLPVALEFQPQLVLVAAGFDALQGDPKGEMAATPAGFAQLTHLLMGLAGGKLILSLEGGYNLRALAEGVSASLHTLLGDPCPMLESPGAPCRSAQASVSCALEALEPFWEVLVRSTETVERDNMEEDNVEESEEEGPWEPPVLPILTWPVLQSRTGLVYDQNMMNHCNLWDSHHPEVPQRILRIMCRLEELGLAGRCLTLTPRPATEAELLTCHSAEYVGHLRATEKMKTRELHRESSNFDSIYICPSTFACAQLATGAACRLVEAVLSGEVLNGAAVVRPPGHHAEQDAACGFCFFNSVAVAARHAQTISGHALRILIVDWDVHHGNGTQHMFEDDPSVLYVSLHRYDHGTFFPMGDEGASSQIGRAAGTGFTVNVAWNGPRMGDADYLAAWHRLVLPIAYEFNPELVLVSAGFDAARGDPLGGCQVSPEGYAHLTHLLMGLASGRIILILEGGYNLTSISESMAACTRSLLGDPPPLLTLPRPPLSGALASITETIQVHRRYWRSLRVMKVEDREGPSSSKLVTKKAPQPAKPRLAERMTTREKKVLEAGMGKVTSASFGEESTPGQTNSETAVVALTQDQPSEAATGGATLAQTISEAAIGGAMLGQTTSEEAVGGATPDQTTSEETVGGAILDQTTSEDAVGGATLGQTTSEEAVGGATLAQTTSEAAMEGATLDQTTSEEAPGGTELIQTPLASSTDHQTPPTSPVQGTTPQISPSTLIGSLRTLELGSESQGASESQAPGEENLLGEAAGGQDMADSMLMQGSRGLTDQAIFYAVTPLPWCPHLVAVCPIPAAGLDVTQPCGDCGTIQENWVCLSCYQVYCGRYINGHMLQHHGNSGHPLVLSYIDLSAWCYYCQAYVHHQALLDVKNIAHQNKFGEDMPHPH

[7] = molecular target: Histone deacetylase 2 (Homo sapiens, UniProt Q92769); experiment: Inhibition of recombinant human full length HDAC2 using Fluor-de-Lys as substrate after 60 mins by spectrofluorimetric analysis
Histone deacetylase 2, sequence (Q92769 whole entry): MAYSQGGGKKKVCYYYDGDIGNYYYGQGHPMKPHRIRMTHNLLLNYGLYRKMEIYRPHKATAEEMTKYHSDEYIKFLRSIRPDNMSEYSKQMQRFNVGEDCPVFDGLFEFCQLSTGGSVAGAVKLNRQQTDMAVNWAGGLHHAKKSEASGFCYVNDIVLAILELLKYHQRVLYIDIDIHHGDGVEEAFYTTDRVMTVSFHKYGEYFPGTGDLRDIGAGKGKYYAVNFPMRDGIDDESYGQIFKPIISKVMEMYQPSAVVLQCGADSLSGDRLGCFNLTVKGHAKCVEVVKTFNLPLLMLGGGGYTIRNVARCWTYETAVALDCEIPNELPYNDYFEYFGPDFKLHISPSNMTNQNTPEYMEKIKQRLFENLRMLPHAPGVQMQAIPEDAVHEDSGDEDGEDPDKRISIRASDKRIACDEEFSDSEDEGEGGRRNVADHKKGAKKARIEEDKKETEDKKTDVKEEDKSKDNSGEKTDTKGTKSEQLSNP

[8] = molecular target: Histone deacetylase 4 (Homo sapiens, UniProt P56524); experiment: Inhibition of recombinant human full length HDAC4 using Fluor-de-Lys as substrate after 60 mins by spectrofluorimetric analysis
Histone deacetylase 4, sequence (P56524 whole entry): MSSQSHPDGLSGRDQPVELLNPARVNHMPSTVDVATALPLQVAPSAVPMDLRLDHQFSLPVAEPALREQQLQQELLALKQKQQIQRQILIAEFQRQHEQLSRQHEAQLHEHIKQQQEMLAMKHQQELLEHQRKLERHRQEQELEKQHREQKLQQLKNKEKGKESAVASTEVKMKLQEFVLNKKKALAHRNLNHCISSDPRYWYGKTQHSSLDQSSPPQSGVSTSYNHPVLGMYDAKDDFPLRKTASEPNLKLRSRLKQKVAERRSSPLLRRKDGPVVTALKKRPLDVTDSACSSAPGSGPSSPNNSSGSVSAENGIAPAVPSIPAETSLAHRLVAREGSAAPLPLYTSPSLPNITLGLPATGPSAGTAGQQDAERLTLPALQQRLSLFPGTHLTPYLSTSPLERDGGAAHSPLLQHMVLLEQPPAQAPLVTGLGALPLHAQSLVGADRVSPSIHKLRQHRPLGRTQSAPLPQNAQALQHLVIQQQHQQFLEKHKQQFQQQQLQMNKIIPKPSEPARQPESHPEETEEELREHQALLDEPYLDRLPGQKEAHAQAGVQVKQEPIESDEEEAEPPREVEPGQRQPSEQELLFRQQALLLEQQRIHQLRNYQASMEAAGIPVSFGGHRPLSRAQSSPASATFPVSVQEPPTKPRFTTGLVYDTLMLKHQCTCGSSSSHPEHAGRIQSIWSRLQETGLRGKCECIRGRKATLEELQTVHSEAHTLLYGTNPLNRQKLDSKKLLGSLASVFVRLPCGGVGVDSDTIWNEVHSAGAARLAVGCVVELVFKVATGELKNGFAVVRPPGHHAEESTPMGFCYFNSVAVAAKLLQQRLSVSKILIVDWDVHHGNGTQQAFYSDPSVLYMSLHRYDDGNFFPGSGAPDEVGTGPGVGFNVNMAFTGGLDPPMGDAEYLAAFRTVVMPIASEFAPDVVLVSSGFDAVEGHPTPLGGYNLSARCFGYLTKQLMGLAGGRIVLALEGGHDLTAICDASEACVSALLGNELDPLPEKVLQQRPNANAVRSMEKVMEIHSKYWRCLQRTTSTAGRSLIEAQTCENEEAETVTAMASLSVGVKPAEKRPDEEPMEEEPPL

[9] = molecular target: T2, Histone deacetylase 8 (Homo sapiens, UniProt Q9BY41); experiment: Inhibition of recombinant human full length HDAC8 using Fluor-de-Lys as substrate after 60 mins by spectrofluorimetric analysis
T2 sequence (Q9BY41 whole entry): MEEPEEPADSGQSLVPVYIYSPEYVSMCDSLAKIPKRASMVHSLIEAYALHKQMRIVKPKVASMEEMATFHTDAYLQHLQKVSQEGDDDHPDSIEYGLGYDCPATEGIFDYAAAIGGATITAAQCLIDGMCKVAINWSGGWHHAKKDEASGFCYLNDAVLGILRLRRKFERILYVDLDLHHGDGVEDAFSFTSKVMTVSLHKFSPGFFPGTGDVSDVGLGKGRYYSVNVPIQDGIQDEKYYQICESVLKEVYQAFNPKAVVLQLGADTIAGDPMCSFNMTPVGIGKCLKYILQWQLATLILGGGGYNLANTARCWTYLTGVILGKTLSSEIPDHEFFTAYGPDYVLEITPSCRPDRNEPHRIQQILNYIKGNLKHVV

[10] = molecular target: Histone deacetylase 1 (Homo sapiens, UniProt Q13547); experiment: Inhibition of recombinant human full length HDAC1 using Fluor-de-Lys as substrate after 60 mins by spectrofluorimetric analysis
Histone deacetylase 1, sequence (Q13547 whole entry): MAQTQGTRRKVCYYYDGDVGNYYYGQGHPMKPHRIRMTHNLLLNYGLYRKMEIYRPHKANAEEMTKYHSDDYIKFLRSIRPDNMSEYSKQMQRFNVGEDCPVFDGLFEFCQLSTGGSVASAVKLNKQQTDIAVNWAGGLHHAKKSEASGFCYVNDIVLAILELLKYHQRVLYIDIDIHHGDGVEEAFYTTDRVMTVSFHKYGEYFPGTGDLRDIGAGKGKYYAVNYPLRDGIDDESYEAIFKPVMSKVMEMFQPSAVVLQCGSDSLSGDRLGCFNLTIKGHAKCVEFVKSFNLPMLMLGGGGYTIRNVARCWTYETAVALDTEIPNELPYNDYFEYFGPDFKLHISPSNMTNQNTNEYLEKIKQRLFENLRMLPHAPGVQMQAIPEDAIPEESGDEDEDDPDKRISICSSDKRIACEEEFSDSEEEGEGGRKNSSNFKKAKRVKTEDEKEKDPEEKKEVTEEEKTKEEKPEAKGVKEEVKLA

[11] = test system: PC-3; experiment: Antitumor activity against human PC3 cells xenografted in nude mouse assessed as reduction in tumor volume administered ip every other day for 18 days measured twice weekly; format: functional, organism-based
Outline: (§1)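 Male nude mice were implanted s.c. in the flank with PC3 cells (1 × 10^7 per mouse) mixed with Matrigel. Dosing began at a tumor size of about 100 mm³ and was given i.p. every other day for 18 days. Tumors were measured by caliper twice weekly, and volume was calculated as length × width²/2. %TGI was derived from mean tumor volume against the vehicle group, compared by one-way ANOVA.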

[12] = test system: PC-3; experiment: Antitumor activity against human PC3 cells xenografted in nude mouse assessed as tumor growth inhibition at 40 mg/kg, ip administered every other day for 18 days measured twice weekly; format: functional; details: PC-3, ip, 432 h, read-out: TGI
Outline: as §1

[13] = test system: Mus musculus; experiment: Toxicity in nude mouse xenografted with human PC3 cells assessed as weight loss at 20 to 40 mg/kg, ip administered every other day for 18 days; format: organism-based; details: in vivo, 432 h
Outline: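 Male nude mice carried s.c. PC3 flank xenografts (1 × 10^7 cells with Matrigel). They received i.p. vehicle, 20 mg/kg or 40 mg/kg every other day for 18 days, and body weight (g) was tracked over the study.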

[14] = species on record: Homo sapiens; details: at 1 µM
[15] = test system: PC-3; experiment: Antitumor activity against human PC3 cells xenografted in nude mouse assessed as tumor growth inhibition at 20 mg/kg, ip administered every other day for 18 days measured twice weekly; format: functional; details: PC-3, ip, 432 h, read-out: TGI
Outline: as §1

[16] = test system: Mus musculus; experiment: Effect on HDAC1 expression in nude mouse xenografted with human PC3 cells at 20 and 40 mg/kg, ip administered every other day for 18 days measured twice weekly by hematoxylin/eosin staining based immunohistochemical analysis; format: functional, organism-based
Outline: (§2)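 PC3 xenograft tumors were formalin-fixed and paraffin-embedded, then sectioned. Sections were deparaffinized and rehydrated, and endogenous peroxidase was quenched with 3% H2O2. Antigen retrieval used pH 9 buffer at 80°C overnight, followed by blocking with fat-free milk. Primary antibody (acetyl-histone H3, HDAC1 or HDAC2) was applied at 4°C overnight, then secondary antibody, then Mayer's hematoxylin counterstain. Separate sections received H&E staining.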

[17] = test system: Mus musculus; experiment: In-vivo inhibition of HDAC in ip dosed nude mouse xenografted with human PC3 cells assessed as upregulation of acetyl-histone 3 expression by hematoxylin/eosin staining based immunohistochemical analysis; format: functional, organism-based
Outline: as §2

[18] = species on record: Homo sapiens; details: at 1 µM; remark: listed apart in the source
[19] = test system: Mus musculus; experiment: Downregulation of HDAC2 expression in nude mouse xenografted with human PC3 cells at 40 mg/kg, ip administered every other day for 18 days measured twice weekly by hematoxylin/eosin staining based immunohistochemical analysis; format: functional, organism-based
Outline: as §2

Row | GI50 [1] [nM] | GI50 [2] [nM] | IC50 [3] [nM] | GI50 [4] [nM] | GI50 [5] [nM] | Compound | further results
1 | 820 | 330 | 52.2 | 2780 | 2470 | O=C(/C=C/c1cccc(S(=O)(=O)NCCc2ccc3[nH]ccc3c2)c1)NO | 
2 | 250 | 150 | 14.3 | 160 | 80 | Cn1ccc2c(CCNS(=O)(=O)c3ccc(/C=C/C(=O)NO)cc3)cccc21 | IC50 [6]: 6.8 nM; IC50 [7]: 0.53 nM; IC50 [8]: > 100 nM; IC50 [9]: > 100 nM; IC50 [10]: 1.34 nM
3 | 250 | 140 | 8.56 | 240 | 320 | O=C(/C=C/c1ccc(S(=O)(=O)NCCc2cccc3[nH]ccc23)cc1)NO | IC50 [6]: 8.32 nM; Activity [11]: Dose-dependent effect; inhibition in vivo at 40 mg/kg [12]: 62.2%; Activity [13]: Non-Toxic; IC50 [7]: 0.9 nM; inhibition [14]: Active; inhibition in vivo at 20 mg/kg [15]: 51.6%; IC50 [8]: > 100 nM; IC50 [9]: > 100 nM; IC50 [10]: 1.28 nM; Activity [16]: inactive; Activity [17]: Dose-dependent effect; inhibition [18]: Active; Activity [19]: Active
4 | > 10000 | 3490 | > 1000 | > 10000 | > 10000 | O=C(/C=C/c1ccc(S(=O)(=O)Nc2cccc3[nH]ccc23)cc1)NO | 
5 | 1650 | 860 | 7.17 | 4560 | 3550 | O=C(/C=C/c1ccc(S(=O)(=O)NCc2cccc3[nH]ccc23)cc1)NO | 
6 | 600 | 310 | 76.1 | 3970 | 9910 | O=C(/C=C/c1ccc(S(=O)(=O)NCCc2ccc3[nH]ccc3c2)cc1)NO | 
7 | 4350 | 2880 | 60 | 12500 | 5850 | COc1ccc(S(=O)(=O)n2ccc3c(CCNS(=O)(=O)c4ccc(/C=C/C(=O)NO)cc4)cccc32)cc1 | 
8 | 870 | 310 | 30.4 | 3850 | 2060 | O=C(/C=C/c1cccc(S(=O)(=O)NCCc2cccc3[nH]ccc23)c1)NO | 
9 | 230 | 310 | 81 | 650 | 280 | O=C(/C=C/c1cccc(S(=O)(=O)Nc2ccccc2)c1)NO [BELINOSTAT] | IC50 [8]: > 1000 nM
10 |  |  | 131 |  |  | O=C(CCCCCCC(=O)Nc1ccccc1)NO [VORINOSTAT] | 

Row | Compound | GI50 [1] [nM] | GI50 [2] [nM] | IC50 [3] [nM] | GI50 [4] [nM] | GI50 [5] [nM] | further results
11 | Nc1ccccc1NC(=O)c1ccc(CNC(=O)OCc2cccnc2)cc1 [ENTINOSTAT] | 5760 | 430 | > 1000 | 6900 | 1410 | 
